pIC50: −log10 of the molar value.
Experiments:
Rattus norvegicus [1] = species on record: Rattus norvegicus; experiment: Antidiabetic activity in albino rat diabetic model assessed as plasma glucose level measured after 6 hrs (reference value: 285 +/- 8.66 mg/dl); format: functional
Rattus norvegicus [2] = species on record: Rattus norvegicus; experiment: Antidiabetic activity in albino rat diabetic model assessed as plasma glucose level measured after 1 hr (reference value: 274 +/- 4.73 mg/dl); format: functional
[3] = Inhibition of calf ALR1; set-up: species or system Bos taurus
How it was run: (§1)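 ALR1 (aldehyde reductase) partially purified from calf kidney. Values are IC50 ± SEM in µM, or percent inhibition at 0.6 mM. Valproic acid served as positive control to validate the assay.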

[4] = Inhibition of calf ALR2; set-up: species or system Bos taurus
How it was run: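 Partially purified ALR2 extracted from calf eye. D,L-glyceraldehyde was the substrate with NADPH as cofactor, and sulindac served as reference. IC50 values are given ± SEM from n = 3. Kinetics were also run with inhibitor at 20 µM, varying substrate or NADPH for Km and inhibition type.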

Rattus norvegicus [5] = species on record: Rattus norvegicus; experiment: Antidiabetic activity in albino rat diabetic model assessed as plasma glucose level measured after 2 hrs (reference value: 251 +/- 2.91 mg/dl); format: functional
Rattus norvegicus [6] = species on record: Rattus norvegicus; experiment: Antidiabetic activity in albino rat diabetic model assessed as plasma glucose level measured after 4 hrs (reference value: 291 +/- 6.40 mg/dl); format: functional
Rattus norvegicus [7] = species on record: Rattus norvegicus; experiment: Antidiabetic activity in albino rat diabetic model assessed as plasma glucose level measured after 5 hrs (reference value: 275 +/- 3.53 mg/dl); format: functional
Rattus norvegicus [8] = species on record: Rattus norvegicus; experiment: Antidiabetic activity in albino rat diabetic model assessed as plasma glucose level measured after 7 hrs (reference value: 280 +/- 6.51 mg/dl); format: functional
Rattus norvegicus [9] = species on record: Rattus norvegicus; experiment: Antidiabetic activity in albino rat diabetic model assessed as plasma glucose level measured after 3 hrs (reference value: 263 +/- 10.67 mg/dl); format: functional
Bos taurus = species on record: Bos taurus; experiment: Inhibition of calf ALR1 at 0.6 mM; how it was run: as §1

## COc1ccc(S(=O)(=O)N2C(=O)NC3(CC4CCC3C4)C2=O)cc1 (stereo unspecified)
Rattus norvegicus [1]
  Activity: 600 mg/dL
Rattus norvegicus [2]
  Activity: 413 mg/dL
[3]
  pIC50: 4.40
[4]
  pIC50: 5.36
Rattus norvegicus [5]
  Activity: 353 mg/dL
Rattus norvegicus [6]
  Activity: 570 mg/dL
Rattus norvegicus [7]
  Activity: 565 mg/dL
Rattus norvegicus [8]
  Activity: 620 mg/dL
Rattus norvegicus [9]
  Activity: 544 mg/dL

## O=C1NC2(CC3CCC2C3)C(=O)N1S(=O)(=O)c1ccc(Cl)cc1 (stereo unspecified)
Rattus norvegicus [1]
  Activity: 143 mg/dL
Rattus norvegicus [2]
  Activity: 392 mg/dL
[3]
  pIC50: 4.21
[4]
  pIC50: 5.25
Rattus norvegicus [5]
  Activity: 287 mg/dL
Rattus norvegicus [6]
  Activity: 280 mg/dL
Rattus norvegicus [7]
  Activity: 215 mg/dL
Rattus norvegicus [8]
  Activity: 128 mg/dL
Rattus norvegicus [9]
  Activity: 283 mg/dL

## O=C1c2ccccc2C(=O)c2cc(S(=O)(=O)N3C(=O)NC4(CC5CCC4C5)C3=O)ccc21 (stereo unspecified)
Rattus norvegicus [1]
  Activity: 99 mg/dL
Rattus norvegicus [2]
  Activity: 460 mg/dL
[4]
  pIC50: 5.35
Bos taurus
  inhibition: 41.6%
Rattus norvegicus [5]
  Activity: 399 mg/dL
Rattus norvegicus [6]
  Activity: 281 mg/dL
Rattus norvegicus [7]
  Activity: 187 mg/dL
Rattus norvegicus [8]
  Activity: 86 mg/dL
Rattus norvegicus [9]
  Activity: 338 mg/dL

## O=C1NC2(CC3CCC2C3)C(=O)N1S(=O)(=O)c1ccc([N+](=O)[O-])cc1 (stereo unspecified)
Rattus norvegicus [1]
  Activity: 502 mg/dL
Rattus norvegicus [2]
  Activity: 399 mg/dL
[3]
  pIC50: 4.35
[4]
  pIC50: 4.88
Rattus norvegicus [5]
  Activity: 429 mg/dL
Rattus norvegicus [6]
  Activity: 421 mg/dL
Rattus norvegicus [7]
  Activity: 349 mg/dL
Rattus norvegicus [8]
  Activity: 542 mg/dL
Rattus norvegicus [9]
  Activity: 482 mg/dL

## CC1=C(CC(=O)O)c2cc(F)ccc2/C1=C\c1ccc([S+](C)[O-])cc1 (stereo unspecified) [SULINDAC]
[4]
  pIC50: 6.53

## COc1ccc(Cl)cc1C(=O)NCCc1ccc(S(=O)(=O)NC(=O)NC2CCCCC2)cc1 [GLYBURIDE]
Rattus norvegicus [1]
  Activity: 170 mg/dL
Rattus norvegicus [2]
  Activity: 350 mg/dL
Rattus norvegicus [5]
  Activity: 289 mg/dL
Rattus norvegicus [6]
  Activity: 239 mg/dL
Rattus norvegicus [7]
  Activity: 220 mg/dL
Rattus norvegicus [8]
  Activity: 150 mg/dL
Rattus norvegicus [9]
  Activity: 250 mg/dL

## O=C1NC2(CC3CCC2C3)C(=O)N1S(=O)(=O)c1ccc(Br)cc1 (stereo unspecified)
Rattus norvegicus [1]
  Activity: 337 mg/dL
Rattus norvegicus [2]
  Activity: 289 mg/dL
[4]
  pIC50: 4.81
Bos taurus
  inhibition: 43.2%
Rattus norvegicus [5]
  Activity: 273 mg/dL
Rattus norvegicus [6]
  Activity: 353 mg/dL
Rattus norvegicus [7]
  Activity: 352 mg/dL
Rattus norvegicus [8]
  Activity: 245 mg/dL
Rattus norvegicus [9]
  Activity: 357 mg/dL

## O=C1NC2(CC3CCC2C3)C(=O)N1S(=O)(=O)c1ccc2ccccc2c1 (stereo unspecified)
Rattus norvegicus [1]
  Activity: 414 mg/dL
Rattus norvegicus [2]
  Activity: 210 mg/dL
[4]
  pIC50: 5.42
Bos taurus
  inhibition: 36.8%
Rattus norvegicus [5]
  Activity: 389 mg/dL
Rattus norvegicus [6]
  Activity: 471 mg/dL
Rattus norvegicus [7]
  Activity: 401 mg/dL
Rattus norvegicus [8]
  Activity: 430 mg/dL
Rattus norvegicus [9]
  Activity: 393 mg/dL

## Cc1ccc(S(=O)(=O)N2C(=O)NC3(CC4CCC3C4)C2=O)cc1 (stereo unspecified)
Rattus norvegicus [1]
  Activity: 128 mg/dL
Rattus norvegicus [2]
  Activity: 506 mg/dL
[3]
  pIC50: 3.93
[4]
  pIC50: 5.74
Rattus norvegicus [5]
  Activity: 421 mg/dL
Rattus norvegicus [6]
  Activity: 225 mg/dL
Rattus norvegicus [7]
  Activity: 163 mg/dL
Rattus norvegicus [8]
  Activity: 114 mg/dL
Rattus norvegicus [9]
  Activity: 305 mg/dL
